PubChem BioAssay AID624102 (Broad Institute, 2012)
Active and inactive are the calls of the source.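 How the source made its calls: active means fitted curve reaches a 35% signal drop at a concentration no higher than twice the top valid dose, in duplicate at both wavelengths; inactive means the rest, including activity in the opposite direction.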

Experiment: P. aeruginosa growth delay under iron chelation, dose response, whole organism, absorbance 405 nm, EDDHA, dry powder, set 8 (AID 624102)
Settings: P. aeruginosa with EDDHA, growth/pyoverdine A405, 24-30 h; series mostly up to 120 µM
How it was run: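 Test system: P. aeruginosa ATCC 15692 cells | Input: Bacterial inoculum at final OD600 of 0.0000005 | Medium: Succinate M9 plus 2 µM EDDHA | Timing: Bacterial growth with compound for 24-30 h at 37 °C | Signal: Absorbance at 405 nm reflecting pyoverdine production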

outcome, inactive:
N#Cc1cccc(C(C#N)c2ccc(F)cc2)n1 (centres undefined)
COCCC(C#N)c1ccc(Cl)cc1 (centres undefined)
CCCCC(C#N)c1ccccn1 (centres undefined)
N#CC(c1ccc(F)cc1)c1cccc(Cl)n1 (centres undefined)
CCCCC(C#N)c1ccc(F)cc1 (centres undefined)
Clc1ccc(C(c2cccc(Cl)n2)c2nn[nH]n2)cc1 (centres undefined)
CCCCC(C#N)c1ccc(F)cn1 (centres undefined)
COCCOCCC(C#N)c1ccc(Cl)cc1 (centres undefined)
CCCCC(C#N)c1ccc(Cl)cn1 (centres undefined)
COCCC(C#N)c1ccc(F)cc1 (centres undefined)
COCCOCCC(C#N)c1ccc(F)cc1 (centres undefined)
N#CC1c2ccc(Cl)cc2CCc2cccnc21 (centres undefined)
CCCCC(c1ccc(Cl)cc1)c1nn[nH]n1 (centres undefined)
N#CC(c1ccc(Cl)cc1)N1CCCC1 (centres undefined)
CN(C)CCCC(C#N)c1ccc(F)cc1 (centres undefined)
N#CC(c1ccc(C(F)(F)F)c(Cl)n1)c1ccccc1OC(F)(F)F (centres undefined)
COCCNC(C#N)c1ccc(Cl)cc1 (centres undefined)
N#CC(c1ccc(Cl)cc1)c1ccccn1 (centres undefined)
CCCCC(C#N)c1ccc(Cl)cc1 (centres undefined)
